Experiments:
KB [1] = assay: Growth inhibition of human KB cells by SRB assay; format: functional
How it was run: (§1)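 Sulforhodamine B staining of human tumor cell lines: A-549 lung carcinoma, KB nasopharyngeal epidermoid carcinoma, P-gp-expressing vincristine-resistant KB (KBVIN) and DU145 prostate cancer. GI50 is the molar concentration giving 50% growth inhibition, reported as mean ± SD from at least triplicate runs.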

[2] = Growth inhibition of human KBVIN cells by SRB assay; format: functional; how it was run: as §1
DU-145 [3] = assay: Growth inhibition of human DU145 cells by SRB assay; format: functional; how it was run: as §1
A549 [4] = assay: Growth inhibition of human A549 cells by SRB assay; format: functional; how it was run: as §1
Tubulin = assay: Inhibition of tubulin assembly (unknown origin) pre-incubated with compound for 15 mins before GTP addition measured after 20 mins at 30 degC post GTP addition by turbidimetry; format: protein-complex assay, Homo sapiens
How it was run: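 Turbidity at 350 nm. Tubulin at 1.0 mg/mL (10 µM) was preincubated with varying compound concentrations for 15 min at 30 °C without GTP. Samples were chilled on ice and 0.4 mM GTP added, then moved to 0 °C cuvettes. After a rapid jump to 30 °C, assembly was followed for 20 min. IC50 is the concentration halving the turbidity increase relative to control.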

Tubulin (Homo sapiens) = Tubulin (Homo sapiens) (UniProt P68371+Q9H4B7+P0DPH7+P68366+Q13509+Q71U36+P04350+Q3ZCM7+P07437+P68363+Q9BQE3+Q6PEY2+Q13885+Q9BVA1+Q9BUF5); assay: Inhibition of [3H]colchicine binding to tubulin (unknown origin) at 5 uM incubated for 10 mins at 37 degC; format: protein-complex assay
A549 [5] = assay: Growth inhibition of human A549 cells at 20 ug/mL by SRB assay; format: functional; settings: read-out: GI; how it was run: as §1
[6] = Growth inhibition of human KBVIN cells at 20 ug/mL by SRB assay; format: functional; settings: read-out: GI; how it was run: as §1
DU-145 [7] = assay: Growth inhibition of human DU145 cells at 20 ug/mL by SRB assay; format: functional; settings: read-out: GI; how it was run: as §1
KB [8] = assay: Growth inhibition of human KB cells at 20 ug/mL by SRB assay; format: functional; settings: read-out: GI; how it was run: as §1

Compound | GI50 (KB [1]) | GI50 [2] | GI50 (DU-145 [3]) | GI50 (A549 [4]) | IC50 (Tubulin) | inhibition (Tubulin (Homo sapiens)) | inhibition of growth at 20 µg/mL (A549 [5]) | inhibition of growth at 20 µg/mL [6] | inhibition of growth at 20 µg/mL (DU-145 [7]) | inhibition of growth at 20 µg/mL (KB [8])
COCc1ccc(C(F)(F)F)nc1N(C)c1ccc(OC)cc1 | 1640 nM | 1430 nM | 1290 nM | 1200 nM | – | – | – | – | – | –
COC(=O)c1ccc(C(F)(F)F)nc1N(C)c1ccc(OC)cc1 | 410 nM | 190 nM | 250 nM | 350 nM | 1700 nM | 82% | – | – | – | –
COc1ccc(N(C)c2nc(C)ccc2[N+](=O)[O-])cc1 | 2920 nM | 4190 nM | 3350 nM | 4420 nM | – | – | – | – | – | –
CC(=O)O[C@H]1C(=O)[C@@]2(C)[C@H]([C@H](OC(=O)c3ccccc3)[C@]3(O)C[C@H](OC(=O)[C@H](O)[C@@H](NC(=O)c4ccccc4)c4ccccc4)C(C)=C1C3(C)C)[C@]1(OC(C)=O)CO[C@@H]1C[C@@H]2O [PACLITAXEL] | 7.77 nM | 1800 nM | 6.5 nM | 8.18 nM | – | – | – | – | – | –
CNC(=O)c1ccc(C(F)(F)F)nc1N(C)c1ccc(OC)cc1 | – | – | – | – | – | – | < 50% | < 50% | < 50% | < 50%
COc1ccc(N(c2nc(Cl)ccc2[N+](=O)[O-])C2CCCC2)cc1 | – | – | – | – | – | – | < 50% | < 50% | < 50% | < 50%
CCOC(=O)c1ccc(C(F)(F)F)nc1N(C)c1ccc(OC)cc1 | 1520 nM | 1300 nM | 1300 nM | 1460 nM | – | – | – | – | – | –
COc1ccc(N(C)c2nc(C(F)(F)F)ccc2-c2nnn[nH]2)cc1 | – | – | – | – | – | – | < 50% | < 50% | < 50% | < 50%
COc1ccc(N(C)c2nc(C(F)(F)F)ccc2C(=O)O)cc1 | – | – | – | – | – | – | < 50% | < 50% | < 50% | < 50%
COc1ccc(N(C)c2nc(Cl)ccc2C#N)cc1 | 22100 nM | 18100 nM | 20400 nM | 20400 nM | – | – | – | – | – | –
CNc1ccc([N+](=O)[O-])c(N(C)c2ccc(OC)cc2)n1 | 4530 nM | 9630 nM | 4450 nM | 4500 nM | – | – | – | – | – | –
COCc1ccc(Cl)nc1N(C)c1ccc(OC)cc1 | 330 nM | 200 nM | 250 nM | 300 nM | 1500 nM | 88% | – | – | – | –
COc1ccc(N(C)c2nc(Cl)ccc2C(=O)O)cc1 | – | – | – | – | – | – | < 50% | < 50% | < 50% | < 50%
COc1ccc(N(C)c2nc(C(F)(F)F)ccc2CO)cc1 | 1920 nM | 1750 nM | 1710 nM | 2130 nM | – | – | – | – | – | –
CN(c1ccc(C#N)cc1)c1nc(Cl)ccc1[N+](=O)[O-] | 22100 nM | 27000 nM | 21400 nM | 24000 nM | – | – | – | – | – | –
COc1ccc(N(C)c2nc(Cl)ccc2[N+](=O)[O-])cc1OC | 16000 nM | 16500 nM | 15000 nM | 18400 nM | – | – | – | – | – | –
COc1ccc(N(C)c2nc(C(F)(F)F)ccc2C#N)cc1 | 15300 nM | 7910 nM | 10700 nM | 7210 nM | – | – | – | – | – | –

Compound | GI50 (KB [1]) | GI50 [2] | GI50 (DU-145 [3]) | GI50 (A549 [4]) | IC50 (Tubulin) | inhibition (Tubulin (Homo sapiens)) | inhibition of growth at 20 µg/mL (A549 [5]) | inhibition of growth at 20 µg/mL [6] | inhibition of growth at 20 µg/mL (DU-145 [7]) | inhibition of growth at 20 µg/mL (KB [8])
COc1ccc(N(C)c2nc(C(F)(F)F)ccc2C(=O)OC(C)C)cc1 | – | – | – | – | – | – | < 50% | < 50% | < 50% | < 50%
CNc1ccc(C(=O)OC)c(N(C)c2ccc(OC)cc2)n1 | 1360 nM | 920 nM | 1670 nM | 3430 nM | – | – | – | – | – | –
COC(=O)c1ccc(Cl)nc1N(C)c1ccc(OC)cc1 | 260 nM | 200 nM | 210 nM | 230 nM | 1400 nM | 80% | – | – | – | –
COc1ccc(N(C)c2nc(Cl)ccc2C(=O)OC(C)C)cc1 | 14500 nM | 17300 nM | 17800 nM | 22000 nM | – | – | – | – | – | –
COc1ccc(N(C)c2nc(Cl)ccc2CO)cc1 | 2260 nM | 2120 nM | 1960 nM | 3250 nM | – | – | – | – | – | –
CNC(=O)c1ccc(Cl)nc1N(C)c1ccc(OC)cc1 | – | – | – | – | – | – | < 50% | < 50% | < 50% | < 50%
COc1ccc(N(C)c2nc(OC)ccc2[N+](=O)[O-])cc1 | 3310 nM | 2830 nM | 2700 nM | 3270 nM | – | – | – | – | – | –
COc1ccc(N(C)c2nc(C(F)(F)F)ccc2-c2nnnn2C)cc1 | 1470 nM | 1260 nM | 1160 nM | 1820 nM | – | – | – | – | – | –
C=CCN(c1ccc(OC)cc1)c1nc(Cl)ccc1[N+](=O)[O-] | 2610 nM | 3150 nM | 2690 nM | 3330 nM | – | – | – | – | – | –
CN(c1ccc(OC(F)(F)F)cc1)c1nc(Cl)ccc1[N+](=O)[O-] | – | – | – | – | – | – | < 50% | < 50% | < 50% | < 50%
COc1ccc(N(C(C)=O)c2nc(Cl)ccc2[N+](=O)[O-])cc1 | 14300 nM | 13900 nM | 11200 nM | 11800 nM | – | – | – | – | – | –
COc1cc(N(C)c2nc(Cl)ccc2[N+](=O)[O-])cc(OC)c1OC | – | – | – | – | – | – | < 50% | < 50% | < 50% | < 50%
COC(=O)c1ccc(OC)nc1N(C)c1ccc(OC)cc1 | 4010 nM | 4020 nM | 2450 nM | 3150 nM | – | – | – | – | – | –
COC(=O)c1ccc(N(C)c2nc(Cl)ccc2[N+](=O)[O-])cc1 | 2890 nM | 2870 nM | 2220 nM | 3000 nM | – | – | – | – | – | –
COc1ccc(N(C)c2nc(Cl)ccc2[N+](=O)[O-])cc1 | 1780 nM | 1860 nM | 1550 nM | 2200 nM | – | – | – | – | – | –
CCOC(=O)c1ccc(Cl)nc1N(C)c1ccc(OC)cc1 | 1800 nM | 1430 nM | 1430 nM | 1810 nM | – | – | – | – | – | –

From ChEMBL document CHEMBL2311323, “Synthesis and biological evaluation of N-alkyl-N-(4-methoxyphenyl)pyridin-2-amines as a new class of tubulin polymerization inhibitors” (Bioorg Med Chem, 2013)
